This is an account of results in ChEMBL document CHEMBL1145627, “E-ring-modified 7-oxyiminomethyl camptothecins: Synthesis and preliminary in vitro and in vivo biological evaluation” (Bioorg Med Chem Lett, 2008).

For data set [1], the system named is NCI-H460. As to the kind of experiment: Antiproliferative activity against human H460 cells after 1 hr of drug exposure measured after 72 hrs. The data set is classed as functional, cell-based. In a few lines: (§1)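 Growth inhibition after 1-h drug exposure; IC50 is the concentration giving 50% reduction of cell growth versus untreated controls. Values are means ± SD from at least three experiments.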

Data set [2] relates to HT-29. Briefly: Antiproliferative activity against human HT29 cells after 1 hr of drug exposure measured after 72 hrs. The data set is classed as functional, cell-based. Summed up:
as §1

Data set [3] concerns HT-29. As to the kind of experiment: Resistant index, ratio of IC50 for BCRP overexpressing mitoxantrone-resistant human HT29 cells to IC50 for human HT29 cells. The format is functional. In a few lines: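 Resistance index in HT29/mit, the BCRP-overexpressing subline. IC50 values come from the 1-h exposure growth inhibition assay, as 50% growth reduction versus untreated controls.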

The subject of data set [4] is HT-29. Briefly: Antiproliferative activity against BCRP overexpressing mitoxantrone-resistant human HT29 cells after 1 hr of drug exposure measured after 72 hrs. The data set is classed as functional, cell-based. Summed up: as §1
The next data set concerns PANC-1. Briefly: Antitumor activity against human Panc1 cells xenografted athymic mouse assessed as inhibition of tumor volume at 400 mg/kg, po administered in q4dx4 schedule. The data set is classed as functional. In a few lines:
(§2)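 Human tumor xenografts (CoBa colon, MKN-28 gastric, Panc-1 pancreatic) grown subcutaneously in mice. Drug given orally on an intermittent q4dx4 schedule. Read-out is % tumor volume inhibition in treated versus control mice. Complete responses were scored as tumor disappearance lasting at least ten days.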
(In general: A xenograft is tissue or cells of one species grown in another, often human tumour cells in immunodeficient mice.)

For data set [5], the system named is Mus musculus. As to the kind of experiment: Toxicity in human CoBa cells xenografted athymic mouse assessed as survival at 50 mg/kg, iv administered in q4dx4 schedule. The note with it: in vivo. Set-up: dose 50 mg/kg, route intravenous. The data set is classed as organism-based.
Data set [6] concerns Mus musculus. Briefly: Toxicity in human Panc1 cells xenografted athymic mouse assessed as survival at 400 mg/kg, po administered in q4dx4 schedule. The data set is classed as organism-based, PANC-1. Set-up: route oral. The note with it: in vivo. In a few lines:
(§3)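 Mice carried subcutaneous human tumor xenografts (CoBa, MKN-28 or Panc-1). They were dosed orally on an intermittent q4dx4 schedule, which was also used to set the maximum tolerated dose. Toxicity was scored as lethal toxicity, given as dead/treated mice. Drug-induced % body weight loss was also recorded.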

Data set [7] is described as follows: Antitumor activity against human CoBa cells xenografted in athymic mouse assessed as inhibition of tumor volume at 50 mg/kg, iv administered in q4dx4 schedule.
Data set [8] relates to Mus musculus. As to the kind of experiment: Toxicity in human MKN28 cells xenografted athymic mouse assessed as survival at 4 mg/kg, po administered in q4dx4 schedule. The format is organism-based, MKN-28. On the set-up: dose 4 mg/kg, route oral. The note with it: in vivo. In a few lines:
as §3

In data set [9] the test system is MKN-28. Briefly: Antitumor activity against human MKN28 cells xenografted athymic mouse assessed as inhibition of tumor volume at 16 mg/kg, po administered in q4dx4 schedule. The format is functional. Summed up:
as §2

The test system of data set [10] is Mus musculus. Briefly: Toxicity in human MKN28 cells xenografted athymic mouse assessed as loss of body weight at 4 mg/kg, po administered in q4dx4 schedule. The data set is classed as organism-based, MKN-28. The note with it: in vivo. Set-up: dose 4 mg/kg, route oral. In a few lines:
(§4)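 Oral dosing on an intermittent q4dx4 schedule in mice bearing MKN-28 gastric carcinoma xenografts. Tumor volume inhibition % is relative to controls. Body weight loss % is the loss induced by drug treatment.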

The subject of data set [11] is Mus musculus. Briefly: Toxicity in human MKN28 cells xenografted athymic mouse assessed as survival at 8 mg/kg, po administered in q4dx4 schedule. The data set is classed as organism-based, MKN-28. The note with it: in vivo. On the set-up: dose 8 mg/kg, route oral. Summed up: as §3
The test system of data set [12] is Mus musculus. As to the kind of experiment: Toxicity in human MKN28 cells xenografted athymic mouse assessed as loss of body weight at 8 mg/kg, po administered in q4dx4 schedule. The format is organism-based, MKN-28. Set-up: dose 8 mg/kg, route oral. To be noted: in vivo. In a few lines:
as §4

The test system of data set [13] is Mus musculus. Briefly: Toxicity in human MKN28 cells xenografted athymic mouse assessed as loss of body weight at 16 mg/kg, po administered in q4dx4 schedule. The format is organism-based, MKN-28. Set-up: dose 16 mg/kg, route oral. To be noted: in vivo. In a few lines: as §4
The subject of data set [14] is Mus musculus. As to the kind of experiment: Toxicity in human MKN28 cells xenografted athymic mouse assessed as survival at 16 mg/kg, po administered in q4dx4 schedule. The format is organism-based, MKN-28. Set-up: dose 16 mg/kg, route oral. To be noted: in vivo. Summed up:
as §3

Data set [15] has as its system MKN-28. Briefly: Antitumor activity against human MKN28 cells xenografted athymic mouse assessed as inhibition of tumor volume at 8 mg/kg, po administered in q4dx4 schedule. The data set is classed as functional. Summed up:
as §2

For data set [16], the system named is MKN-28. Briefly: Antitumor activity against human MKN28 cells xenografted athymic mouse assessed as inhibition of tumor volume at 4 mg/kg, po administered in q4dx4 schedule. The format is functional. In a few lines: as §2
Data set [17] relates to NCI-H460. As to the kind of experiment: Antiproliferative activity against human H460 cells after 2 hrs of drug exposure measured after 72 hrs. The data set is classed as functional, cell-based. In a few lines:
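Growth inhibition with IC50 taken after 2-h drug exposure, as the concentration giving 50% reduction of cell growth versus untreated controls.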

The term IC50 denotes the concentration needed to halve the response being measured. Higher therefore signals weaker potency in that assay. The inhibition in vivo is the relative decrease from the control value, in per cent.

Take `CC[C@@]1(O)C(=O)OCc2c1cc1n(c2=O)Cc2c-1nc1ccccc1c2/C=N/OCc1ccccc1`: the IC50 is 30 nM in the data set with NCI-H460 [1], 56 nM in the data set with HT-29 [2] and 42 nM in the data set with HT-29 [4]. For the same compound, in the data set with HT-29 [3], the “Ratio IC50” value is on record as 0.75.

With `CC[C@@]1(O)OC(=O)c2c1cc1n(c2=O)Cc2c-1nc1ccccc1c2/C=N/OC(C)(C)C`, the LCK stood at 1.6 in the data set with PANC-1 and 1.1 in [7]. For the same compound, the Activity entry with Mus musculus [5] and with Mus musculus [6] was “Non-toxic” throughout.

In the case of `CCC1(O)CC(=O)OCc2c1cc1n(c2=O)Cc2c-1nc1ccccc1c2/C=N/OCc1ccccc1` (stereo unspecified), the IC50 with NCI-H460 [1] is 15 nM; in the data set on HT-29 [2] it was 17 nM; in the data set on HT-29 [4] it was 350 nM. Moreover, the Activity result in the data set on Mus musculus [8] is “Non-toxic”; in the data set on Mus musculus [10], 0%; with Mus musculus [11], “Non-toxic”; with Mus musculus [12] it was 6%; in the data set with Mus musculus [13], 0%; with Mus musculus [14], “Non-toxic”. Further, the LCK with MKN-28 [9] was 0.2; with MKN-28 [15], 0.4; in the data set with MKN-28 [16], 0. Further, the inhibition in vivo at 16 mg/kg with MKN-28 [9] (Mus musculus, MKN-28) was found to be 47%. Moreover, the “Ratio IC50” value in the data set on HT-29 [3] was found to be 20. Moreover, the inhibition in vivo at 8 mg/kg in the data set on MKN-28 [15] (Mus musculus, MKN-28) is 60%. Moreover, in the data set on MKN-28 [16] (Mus musculus, MKN-28), the inhibition in vivo at 4 mg/kg came to 17%.

In the data set with NCI-H460 [17], `CC[C@@]1(O)CC(=O)OCc2c1cc1n(c2=O)Cc2c-1nc1ccccc1c2/C=N/OC(C)(C)C` yielded an IC50 of 1.8 nM.

On to `CC[C@]1(O)CC(=O)OCc2c1cc1n(c2=O)Cc2c-1nc1ccccc1c2/C=N/OC(C)(C)C`, for which the IC50 in the data set on NCI-H460 [17] is > 200 nM.
